Data set [1] is described as follows: Ratio of drug level in Sprague-Dawley rat brain to plasma at 10 mg/kg, ip. Type of data set: ADME, organism-based. The conditions noted are these: read-out: BPR.
Data set [2] in a line: Permeability of compound across apical to basal compartment in PBS at pH 5.5 at 10 uM after 4 hrs by PAMPA. Type of data set: ADME. The conditions noted are these: pH 5.5, 4 h. The essentials:
(§1)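 PAMPA kit per manufacturer; compound at 10 µM final added to the apical compartment in PBS at pH 5.5 or 7.4; incubated 4 h at room temperature; both compartments sampled and measured by LC–MS; percent apical-to-basal transport, mean of 3.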
A general note: In PAMPA a lipid-coated filter parts donor from acceptor wells.

The target of data set [3] is T1, Cannabinoid receptor 1 (Homo sapiens, UniProt P21554). Briefly: Displacement of [3H]CP55940 from human CB1 receptor expressed in CHO cell membranes. It is filed as cell-based. (In a radioligand displacement assay an active substance lowers the binding of a labelled ligand.)
T1 sequence (P21554 whole entry): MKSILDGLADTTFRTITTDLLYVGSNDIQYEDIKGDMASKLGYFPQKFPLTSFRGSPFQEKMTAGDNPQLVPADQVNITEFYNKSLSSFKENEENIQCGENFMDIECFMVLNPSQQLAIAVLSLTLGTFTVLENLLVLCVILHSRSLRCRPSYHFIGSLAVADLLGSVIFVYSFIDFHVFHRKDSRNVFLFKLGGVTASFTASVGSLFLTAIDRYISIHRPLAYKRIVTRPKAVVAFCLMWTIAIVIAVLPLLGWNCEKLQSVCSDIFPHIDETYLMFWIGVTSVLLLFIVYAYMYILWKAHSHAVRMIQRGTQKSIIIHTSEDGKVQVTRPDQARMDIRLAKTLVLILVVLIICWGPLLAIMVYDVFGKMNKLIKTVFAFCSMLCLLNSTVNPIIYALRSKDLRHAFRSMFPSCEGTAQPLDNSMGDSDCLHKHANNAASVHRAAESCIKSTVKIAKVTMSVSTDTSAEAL
Data set [4] is described as follows: Permeability of compound across apical to basal compartment in PBS at pH 7.4 at 10 uM after 4 hrs by PAMPA. It is filed as ADME. The note with it: pH 7.4, 4 h. The essentials:
as §1

The next data set has as its system MDCK. The data set can be described thus: Permeability across apical to basolateral side of MDCK cell BBB penetration model expressing human mdr1 at 10 uM incubated for 1 hr by mass spectrometric analysis. The conditions noted are these: dog. Type of data set: ADME, cell-based, Canis lupus familiaris. The essentials: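 MDCK cells transfected with human MDR1 grown 4 days to confluence on Transwell-type filters in DMEM/F12 with 10% FBS and antibiotics. Compound added apically at 10 µM in HBSS with 25 mM glucose, HEPES pH 7.4; 1 h at 37 °C; apical and basal samples quantified by LC–MS/MS (MRM); percent apical-to-basal transport.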

In a further data set the test system is Liver. Briefly: Stability of compound in human liver S9 fractions assessed as compound remaining at 10 uM incubated for 60 mins by mass spectrometric analysis. It is filed as ADME, subcellular, Liver S9 fraction. The conditions noted are these: s9, 1 h. The essentials: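 Mixed-gender pooled human hepatic S9 at 1 mg/mL; compound at 10 µM final in 50 mM potassium phosphate pH 7.4, 3 mM MgCl2 with NADPH regenerating system (1 mM NADP, 5 mM glucose-6-phosphate, 1 unit/mL G6PDH); triplicates, 60 min; quenched with 3 volumes acetonitrile; LC–MS quantified against matrix standard curves; percent parent remaining.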

The target of another data set is Cannabinoid receptor 2 (Homo sapiens, UniProt P34972). Briefly: Displacement of [3H]CP55940 from human CB2 receptor expressed in CHO cell membranes.
Chain of Cannabinoid receptor 2 (P34972 whole entry): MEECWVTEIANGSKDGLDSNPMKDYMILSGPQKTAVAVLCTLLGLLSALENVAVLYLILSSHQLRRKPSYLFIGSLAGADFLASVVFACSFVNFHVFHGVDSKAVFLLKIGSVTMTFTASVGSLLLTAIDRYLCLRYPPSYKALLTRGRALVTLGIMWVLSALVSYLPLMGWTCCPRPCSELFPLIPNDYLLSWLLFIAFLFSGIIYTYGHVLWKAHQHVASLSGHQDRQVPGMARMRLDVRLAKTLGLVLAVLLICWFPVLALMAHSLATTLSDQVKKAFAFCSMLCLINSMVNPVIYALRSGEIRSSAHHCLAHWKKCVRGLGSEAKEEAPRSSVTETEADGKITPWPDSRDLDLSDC
The species named for the next data set is Homo sapiens. Briefly: Selectivity ratio of Ki for human CB2 receptor to Ki for human CB1 receptor. The essentials:
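Ki values from displacement of [³H]CP55940 in membranes of CHO cells overexpressing human CB1 or human CB2; ratio taken as Ki(CB2)/Ki(CB1). Binding was run only on compounds with apparent Ke <50 nM in the CB1 calcium assay.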

Data set [5] in a line: Drug uptake in Sprague-Dawley rat brain at 10 mg/kg, po after 4 hrs by LC-MS/MS analysis. The conditions noted are these: read-out: Drug uptake. Type of data set: ADME, organism-based. The method, boiled down:
(§2)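 Male Sprague Dawley rats (10 weeks on arrival, acclimated; 12 weeks at dosing, n=3) given a single oral gavage bolus of 10 mg/kg in 90% corn oil/10% DMSO. Sacrificed 4 h post-dose; brain and plasma collected; parent compound quantified by LC–MS/MS; mean and SD reported.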

Data set [6] in a line: Ratio of drug level in Sprague-Dawley rat brain to plasma at 10 mg/kg, po after 4 hrs by LC-MS/MS analysis. Type of data set: ADME, organism-based. The essentials:
as §2

The target of data set [7] is T1, Cannabinoid receptor 1. The data set can be described thus: Inverse agonist activity at human CB1 receptor expressed in CHO cells assessed as increase in intracellular calcium mobilization after 90 secs by Calcein-4 AM-staining based FLIPR assay. It is filed as functional, cell-based.
Data set [8] can be described thus: Plasma concentration in Sprague-Dawley rat at 10 mg/kg, po after 4 hrs by LC-MS/MS analysis. Type of data set: ADME, organism-based. The method, boiled down: as §2
Data set [9] addresses T1, Cannabinoid receptor 1. The note with it: CHO-K1.

Each structure is given as a SMILES string.

With `Cc1c(C(=O)NC2CCN(C(=O)OC(C)(C)C)CC2)nn(-c2ccc(Cl)cc2Cl)c1-c1ccc(Cl)cc1`, in data set [1], the Kp is less than 0.04.

As usually defined, the Ki is the equilibrium dissociation constant of an inhibitor or competing ligand from its target. A high value points to lower affinity. Regarding `CCCCC(=O)N1CCC(NC(=O)c2nn(-c3ccc(Cl)cc3Cl)c(-c3ccc(Cl)cc3)c2C)CC1`, the permeability in [2] was 1.1%; in data set [4], 1.8%; with MDCK, less than 1%. In addition, the Ki came to 14.5 nM at Cannabinoid receptor 1 [3] and 1780 nM on Cannabinoid receptor 2. Also, the Stability in the data set on Liver was 72%. Moreover, the Ratio Ki in the data set filed under Homo sapiens is 123.

As for `Cc1c(C(=O)NC2CCN(C(=O)OC(C)C)CC2)nn(-c2ccc(Cl)cc2Cl)c1-c1ccc(Cl)cc1`, the permeability in data set [2] is 0%; in [4] it was 0.1%; in the data set with MDCK, less than 1%. Moreover, the Ki at Cannabinoid receptor 1 [3] worked out at 6.4 nM; on Cannabinoid receptor 2, 1930 nM. In addition, in the data set on Liver, the Stability came out at 82%. In the data set listed under Homo sapiens, the Ratio Ki was 301.

As to `Cc1c(C(=O)N2CCC(NC(=O)NC(C)(C)C)(c3ccccc3)CC2)nn(-c2ccc(Cl)cc2Cl)c1-c1ccc(Cl)cc1`, the Kp in [1] was less than 0.04.

Turning to `Cc1c(C(=O)NC2CCN(C(=O)c3ccccc3)CC2)nn(-c2ccc(Cl)cc2Cl)c1-c1ccc(Cl)cc1`, the permeability is recorded as 0.3% in [2], 0.2% in [4] and less than 1% with MDCK. For the same compound, the Ki on Cannabinoid receptor 1 [3] came out at 7.5 nM; on Cannabinoid receptor 2 it was 1730 nM. Besides, the Stability in the data set with Liver is listed as more than 90%. Moreover, in the data set filed under Homo sapiens, the Ratio Ki was 230.

Turning to `Cc1c(C(=O)NC2CCN(C(=O)CC(C)C)CC2)nn(-c2ccc(Cl)cc2Cl)c1-c1ccc(Cl)cc1`, the permeability in data set [2] is on record as 3.3%; in data set [4], 3.6%; in the data set on MDCK, 1%. Besides, the Ki at Cannabinoid receptor 1 [3] was found to be 28.9 nM; on Cannabinoid receptor 2 it was 1810 nM. For the same compound, the Stability in the data set on Liver came out at 72%. In addition, the Ratio Ki in the data set filed under Homo sapiens is 63.

For orientation: EC50 means the concentration at which the effect is half-maximal. Regarding `CCCOC(=O)N1CCC(NC(=O)c2nn(-c3ccc(Cl)cc3Cl)c(-c3ccc(Cl)cc3)c2C)CC1`, the permeability is recorded as 1.4% in [2], 1.9% in data set [4] and less than 1% with MDCK. Moreover, the concentration at 4 h in [5] turned out to be 69 ng/g; in [8], 455 ng/mL. The inhibition constant Ki at Cannabinoid receptor 1 [3] came to 8.82 nM; on Cannabinoid receptor 2, 1540 nM. Besides, the BPR in data set [6] was 15%. In the data set with Liver, the Stability is 66%. In addition, in the data set listed under Homo sapiens, the Ratio Ki was determined as 175. Moreover, the EC50 on Cannabinoid receptor 1 [7] was 20 nM.

As for `Cc1c(C(=O)NC2CCN(C(=O)C(F)(F)F)CC2)nn(-c2ccc(Cl)cc2Cl)c1-c1ccc(Cl)cc1`, the permeability is on record as 0.4% in data set [2], 0.2% in data set [4] and less than 1% with MDCK. Further, the Ki on Cannabinoid receptor 1 [3] is 1.9 nM; at Cannabinoid receptor 2, 1040 nM. The Stability in the data set on Liver turned out to be 74%. Further, the Ratio Ki in the data set listed under Homo sapiens is 548.

Turning to `CCS(=O)(=O)N1CCC(NC(=O)c2nn(-c3ccc(Cl)cc3Cl)c(-c3ccc(Cl)cc3)c2C)CC1`, the permeability in [2] is listed as 0.1%; in [4], 0.05%; in the data set with MDCK it was less than 1%. Further, the Ki at Cannabinoid receptor 1 [3] was 44.4 nM; on Cannabinoid receptor 2 it was 4410 nM. The Stability in the data set on Liver was found to be 68%. The Ratio Ki in the data set listed under Homo sapiens is 99.

Regarding `Cc1c(C(=O)NC2CCN(C(=O)C3CCCC3)CC2)nn(-c2ccc(Cl)cc2Cl)c1-c1ccc(Cl)cc1`, the permeability was 0.2% in data set [2], 0.2% in [4] and less than 1% in the data set with MDCK. The Ki amounted to 9.2 nM at Cannabinoid receptor 1 [3] and 2500 nM at Cannabinoid receptor 2. The Stability with Liver was 62%. For the same compound, the Ratio Ki in the data set filed under Homo sapiens was 271.

For the compound `Cc1c(C(=O)NC2CCN(S(=O)(=O)c3ccccc3)CC2)nn(-c2ccc(Cl)cc2Cl)c1-c1ccc(Cl)cc1`, the permeability was 0.03% in [2], 0.1% in data set [4] and less than 1% in the data set on MDCK. Moreover, the Ki at Cannabinoid receptor 1 [3] is 43 nM; on Cannabinoid receptor 2, more than 20000 nM. The Stability in the data set on Liver was more than 90%.

Compound `Cn1c(=O)c2c(ncn2C)n(C)c1=O` [CAFFEINE] registered a permeability in the data set on MDCK of 80%.

Take `Cc1c(C(=O)NC2CCN(S(=O)(=O)CC(C)C)CC2)nn(-c2ccc(Cl)cc2Cl)c1-c1ccc(Cl)cc1`: the permeability is reported as 0.1% in data set [2], 0.2% in data set [4] and less than 1% in the data set with MDCK. Further, the Ki on Cannabinoid receptor 1 [3] stood at 43.5 nM; at Cannabinoid receptor 2, 6210 nM. Besides, the Stability in the data set with Liver was more than 90%. In addition, the Ratio Ki in the data set listed under Homo sapiens was determined as 143.

On to `Cc1c(C(=O)NC2CCN(S(=O)(=O)CCC(F)(F)F)CC2)nn(-c2ccc(Cl)cc2Cl)c1-c1ccc(Cl)cc1`, for which the permeability was 0.1% in [2], 0.1% in data set [4] and less than 1% in the data set on MDCK. Also, the figures for the Ki on Cannabinoid receptor 1 [3] and on Cannabinoid receptor 2 were 9.6 nM and 4720 nM, respectively. Moreover, in the data set with Liver, the Stability was more than 90%. The Ratio Ki in the data set listed under Homo sapiens was determined as 492.

With `CCCCOC(=O)N1CCC(NC(=O)c2nn(-c3ccc(Cl)cc3Cl)c(-c3ccc(Cl)cc3)c2C)CC1`, the Ke at Cannabinoid receptor 1 [9] was 88 nM.
